For data set [1], the target named is T1, Transient receptor potential cation channel subfamily M member 5 (Homo sapiens, UniProt Q9NZQ8).
T1 sequence (Q9NZQ8 whole entry): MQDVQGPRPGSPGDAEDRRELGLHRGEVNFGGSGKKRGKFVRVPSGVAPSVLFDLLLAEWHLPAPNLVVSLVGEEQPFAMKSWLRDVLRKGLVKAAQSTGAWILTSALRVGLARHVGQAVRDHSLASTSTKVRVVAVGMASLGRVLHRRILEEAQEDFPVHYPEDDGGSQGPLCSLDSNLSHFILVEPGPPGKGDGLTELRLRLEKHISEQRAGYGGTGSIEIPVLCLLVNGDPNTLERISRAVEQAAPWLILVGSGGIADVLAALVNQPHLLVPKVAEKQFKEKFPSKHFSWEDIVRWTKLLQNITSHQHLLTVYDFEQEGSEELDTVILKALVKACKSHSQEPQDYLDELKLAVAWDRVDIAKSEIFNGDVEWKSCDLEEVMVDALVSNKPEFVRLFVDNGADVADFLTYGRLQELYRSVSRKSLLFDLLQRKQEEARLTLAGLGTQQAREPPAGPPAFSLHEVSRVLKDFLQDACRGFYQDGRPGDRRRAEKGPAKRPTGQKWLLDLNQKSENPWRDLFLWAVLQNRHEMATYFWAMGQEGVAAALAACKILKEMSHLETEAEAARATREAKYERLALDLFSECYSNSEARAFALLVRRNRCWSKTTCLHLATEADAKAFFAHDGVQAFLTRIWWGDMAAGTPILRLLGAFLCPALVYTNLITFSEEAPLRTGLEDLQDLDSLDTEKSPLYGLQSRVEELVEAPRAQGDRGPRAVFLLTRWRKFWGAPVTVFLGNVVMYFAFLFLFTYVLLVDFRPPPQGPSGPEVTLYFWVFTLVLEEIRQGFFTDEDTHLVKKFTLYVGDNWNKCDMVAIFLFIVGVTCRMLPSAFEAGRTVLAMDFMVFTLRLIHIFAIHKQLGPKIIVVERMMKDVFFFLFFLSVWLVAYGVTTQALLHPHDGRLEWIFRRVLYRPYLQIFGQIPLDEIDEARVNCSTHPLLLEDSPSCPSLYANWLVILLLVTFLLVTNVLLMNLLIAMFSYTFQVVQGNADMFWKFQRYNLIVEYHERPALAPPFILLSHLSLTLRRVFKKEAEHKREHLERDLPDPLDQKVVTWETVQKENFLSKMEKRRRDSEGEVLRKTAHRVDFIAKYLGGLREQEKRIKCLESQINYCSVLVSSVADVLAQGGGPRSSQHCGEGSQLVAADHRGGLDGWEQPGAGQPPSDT
Put plainly: Agonist activity at human TRPM5 expressed in CHO-K1 cells maintained at 80 mV final holding potential by syncroPatch assay. In kind it is cell-based. The essentials: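 SyncroPatch 384 whole-cell recording at rt on CHO-K1 cells stably expressing human or mouse TRPM5. Intracellular solution had 2 mM Na-ATP and 5 μM free Ca2+. Cumulative doses 0.03–31.6 μM in 0.5% DMSO, 150 s each after 180 s vehicle. Current measured at the end of the +80 mV step, normalized to vehicle; pEC50 is the mean of ≥2 independent experiments.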

The nature of data set [2]: Intrinsic clearance in human liver microsomes assessed per mg protein incubated up to 30 mins in presence of NADPH by LC-MS/MS analysis. The conditions noted are these: […]. In kind it is ADME, Microsome.
A short description of data set [3]: Intrinsic clearance in mouse liver microsomes assessed per mg protein incubated up to 30 mins in presence of NADPH by LC-MS/MS analysis. To be noted: […]. In kind it is ADME, Microsome. Background: Microsomes from liver hold many membrane-bound enzymes, among them those of drug oxidation.

The text below walks through data of ChEMBL document CHEMBL4823260, “From High-Throughput Screening to Target Validation: Benzo[d]isothiazoles as Potent and Selective Agonists of Human Transient Receptor Potential Cation Channel Subfamily M Member 5 Possessing In Vivo Gastrointestinal Prokinetic Activity in Rodents” (J Med Chem, 2021).

Each structure is given as a SMILES string.

One may read the EC50 as the midpoint of the concentration-response curve. Read a low EC50 as higher potency in that assay.

In data set [1], `Cn1c(CNc2ccc(Cl)cc2)nc2ccccc21` showed an EC50 above 31.6 µM.
Consider `CN(Cc1ncc(Cl)n1C)c1ccc2cnsc2c1`, for which the EC50 in data set [1] is 0.0851 µM.
On the same count and under the same terms, next, `Cn1c(Cl)cnc1CNc1ccc2[nH]cnc2c1`: above 31.6 µM; `Clc1cnc(CNc2ccc3sncc3c2)[nH]1`: above 31.6 µM; `Cn1c(Cl)cnc1CNc1ccc2ocnc2c1`: 16.2 µM.
In data set [1], `Clc1cnc(CNc2ccc3sncc3n2)s1` gave an EC50 of 1.17 µM. Besides, the microsomal CLint in data set [2] stood at 172 µL/min/mg; in data set [3], 421 µL/min/mg.
As to `Clc1cnc(CNc2cnc3sncc3c2)s1`, the EC50 in data set [1] is 6.61 µM. Moreover, the microsomal CLint in data set [2] is 84 µL/min/mg; in data set [3], 163 µL/min/mg.
On to `CC(C)c1cnc(CNc2ccc3sncc3c2)s1`, for which, in data set [1], the EC50 is above 31.6 µM.
The same measure, in the same setting: next, `CN(Cc1ncc(Cl)n1C)c1cc2sncc2cc1Cl`: 0.309 µM; `Cn1c(CNc2ccc3sncc3c2)nc(Cl)c1Cl`: above 31.6 µM.
On to `CCN(Cc1ncc(Cl)n1C)c1ccc2sncc2c1`, for which the EC50 in data set [1] is 0.468 µM.
The same measure, in the same setting: next, `CN(Cc1ncc(Cl)s1)c1cc2cnsc2cc1Cl`: 1.62 µM; `Cc1nnc(CNc2ccc3sncc3c2)s1`: 19.1 µM.
As to `CC(C)(Nc1ccc2sncc2c1)c1ncc(Cl)s1`, the EC50 in data set [1] was above 31.6 µM. Moreover, the microsomal CLint was 173 µL/min/mg in data set [2] and 250 µL/min/mg in data set [3].
For `Cn1ccnc1CNc1ccc2sncc2c1`, in data set [1], the EC50 was 5.13 µM.
Still for that read-out and setting: next, `Cn1c(Cl)cnc1CNc1ccc2c(cnn2C)c1`: 5.25 µM; `Cn1ccnc1CNc1ccc(Cl)cc1OCCC(F)(F)F`: 2.51 µM; `Cc1nc(CNc2ccc3sncc3c2)sc1C`: above 31.6 µM.
In turn, `Cc1cc(NCc2ncc(Cl)s2)cc2cnsc12` had an EC50 in data set [1] above 31.6 µM. Besides, the microsomal CLint came to 169 µL/min/mg in data set [2] and 434 µL/min/mg in data set [3].
The corresponding values for `Fc1cc(NCc2ncc(Cl)s2)cc2cnsc12` are 1.38 µM, 202 µL/min/mg and 612 µL/min/mg.
Take `Cn1c(Cl)cnc1CNc1ccc2oncc2c1`: the EC50 in data set [1] was 3.02 µM.
Still for that read-out and setting: as for `Fc1cc2cnsc2cc1NCc1ncc(Cl)s1`, the figure is 0.0288 µM.
Same read-out and setting: next, `N#Cc1ccc(CNc2ccc3sncc3c2)s1`: above 31.6 µM.
`Cn1c(Br)cnc1CNc1ccc2sncc2c1` had an EC50 in data set [1] of 0.457 µM.
As to `Cc1cc2cnsc2cc1NCc1ncc(Cl)s1`, in data set [1], the EC50 was 0.0178 µM.
On the same count and under the same terms, next, `Cn1c(Cl)cnc1CN(CC1CCCCC1)c1ccc2sncc2c1`: above 31.6 µM.
Same read-out and setting: as for `c1csc(CNc2ccc3sncc3c2)n1`, the figure is 4.68 µM.
Turning to `Cc1cc2cnsc2cc1NCc1ncc(Cl)n1C`, the EC50 in data set [1] was 0.038 µM.
With `Cn1c(Cl)cnc1CNc1ccc2c(c1)nnn2C`, the EC50 in data set [1] is above 31.6 µM.
Compound `Clc1cnc(CNc2cc3cnsc3cn2)s1` gave an EC50 in data set [1] of 0.468 µM. For the same compound, the microsomal CLint in data set [2] worked out at 155 µL/min/mg; in data set [3], 93 µL/min/mg.
As to `COc1ccc(N(C)Cc2ncc(Cl)n2C)cc1OC`, the EC50 in data set [1] is above 31.6 µM.
For the compound `Cn1c(Cl)ccc1CNc1ccc2sncc2c1`, the EC50 in data set [1] is above 31.6 µM.
Consider `Clc1cnc(CNc2cccc3sncc23)s1`, for which the 50% effective concentration (EC50) in data set [1] is above 31.6 µM.
In data set [1], `Cc1cc2sncc2cc1NCc1ncc(Cl)s1` showed an EC50 of 0.0389 µM. The figures for the microsomal CLint in data set [2] and in data set [3] were 157 µL/min/mg and 148 µL/min/mg, respectively.
As for `Clc1cnc(CNc2ccc3sncc3c2Cl)s1`, in data set [1], the EC50 is 1.58 µM. In addition, the results for the microsomal CLint in data set [2] and in data set [3] were 174 µL/min/mg and 258 µL/min/mg, respectively.
With `Cc1cc2sncc2cc1N(C)Cc1ncc(Cl)s1`, a half-maximal response in data set [1] (EC50) required 5.25 µM. The microsomal CLint was found to be 562 µL/min/mg in data set [2] and 748 µL/min/mg in data set [3].
As to `CC(Nc1ccc2sncc2c1)c1ncc(Cl)s1` (configuration not stated), in data set [1], the EC50 is 7.59 µM.
As for `Cn1c(Cl)cnc1CNc1cc2sncc2cc1F`, the EC50 in data set [1] was 0.102 µM.
The compound `Cn1c(Cl)cnc1CN(CC1CC1)c1ccc2sncc2c1` gave an EC50 in data set [1] of 0.158 µM.
Compound `CN(Cc1ncc(Cl)s1)c1ccc2sncc2c1` gave an EC50 in data set [1] of 0.447 µM.
In data set [1], `Cc1c(NCc2ncc(Cl)s2)ccc2sncc12` showed a concentration giving a half-maximal response (EC50) of 1.74 µM. Further, the microsomal CLint came out at 178 µL/min/mg in data set [2] and 508 µL/min/mg in data set [3].
The compound `Cn1c(Cl)cnc1CN(Cc1ccccc1)c1ccc2sncc2c1` showed an EC50 in data set [1] above 31.6 µM.
Take `Cn1c(Cl)cnc1CNc1ccc2cnsc2c1`: the response in data set [1] was half-maximal at 0.295 µM (EC50).
In the case of `Cc1cnc(CNc2ccc3sncc3c2)s1`, in data set [1], a half-maximal effect (EC50) was put at 0.575 µM.
In data set [1], `Clc1cnc(COc2ccc3sncc3c2)s1` had an EC50 of 0.832 µM. For the same compound, the microsomal CLint in data set [2] amounted to 157 µL/min/mg; in data set [3] it was 763 µL/min/mg.
In data set [1], `Cc1csc(CNc2ccc3sncc3c2)n1` gave an EC50 above 31.6 µM.
`Cn1c(Cl)cnc1CNc1ccc2scnc2c1`: in data set [1], a half-maximal response (EC50) required 13.5 µM.
Regarding `CN(Cc1ncc(Cl)s1)c1cc2cnsc2cc1F`, in data set [1], a half-maximal effect (EC50) was put at 2.82 µM.
`O=C(Nc1ccc2sncc2c1)c1ncc(Cl)s1`: the EC50 in data set [1] was above 31.6 µM.
The compound `CN(Cc1ncc(Cl)n1C)c1ccc2sncc2c1` gave an EC50 in data set [1] of 0.158 µM.
In the case of `Clc1cnc(CNc2cc3cnsc3cc2Cl)s1`, in data set [1], the EC50 is 0.0245 µM. Moreover, the microsomal CLint in data set [2] worked out at 149 µL/min/mg; in data set [3] it was 527 µL/min/mg.
Take `Cn1c(Cl)cnc1CN1CC(CO)Cc2cccc(F)c21` (configuration not stated): the EC50 in data set [1] is 5.01 µM.
`Clc1cnc(CNc2cc(Cl)c3sncc3c2)s1` showed an EC50 in data set [1] above 31.6 µM. In addition, the figures for the microsomal CLint in data set [2] and in data set [3] were 150 µL/min/mg and 221 µL/min/mg, respectively.
`Clc1ccc(CNc2ccc3sncc3c2)s1` gave an EC50 in data set [1] of 2.75 µM.
In the case of `Clc1cnc(CNc2cccc3cnsc23)s1`, in data set [1], the EC50 was 1.45 µM.
On to `Fc1c(NCc2ncc(Cl)s2)ccc2sncc12`, for which the EC50 in data set [1] is 0.933 µM. The microsomal CLint came to 247 µL/min/mg in data set [2] and 448 µL/min/mg in data set [3].
`c1ccc2sc(CNc3ccc4sncc4c3)nc2c1` gave an EC50 in data set [1] above 31.6 µM.
`CC(C)N(Cc1ncc(Cl)n1C)c1ccc2sncc2c1` gave an EC50 in data set [1] of 5.13 µM.
Same read-out and setting: next, `CCN(Cc1ncc(Cl)n1C)c1ccc(Br)cc1`: 5.13 µM.
In data set [1], `Fc1cc2sncc2cc1NCc1ncc(Cl)s1` gave a 50% effective concentration (EC50) of 0.0977 µM. Besides, the microsomal CLint in data set [2] is 142 µL/min/mg; in data set [3], 312 µL/min/mg.
On to `FC(F)(F)c1cnc(CNc2ccc3sncc3c2)s1`, for which the EC50 in data set [1] was 0.49 µM.
Same read-out and setting: as for `CC(=O)N(Cc1ncc(Cl)n1C)c1ccc2sncc2c1`, the figure is above 31.6 µM.
Regarding `Cn1c(Cl)cnc1CNc1ccc2[nH]ncc2c1`, the EC50 in data set [1] is 6.03 µM.
Compound `Cn1nc(CNc2ccc3sncc3c2)cc1C(F)(F)F` gave an EC50 in data set [1] above 31.6 µM.
For `Cn1c(Cl)cnc1CNc1cc2sncc2cc1Cl`, the EC50 in data set [1] was 0.0112 µM.
`Clc1snnc1CNc1ccc2sncc2c1`: in data set [1], the EC50 was 5.25 µM.
On the same count and under the same terms, as for `Cn1c(Cl)cnc1CN1CCc2ccccc21`, the figure is 22.9 µM.
